The source of these data is ChEMBL document CHEMBL1212859, “Novel aminopeptidase N (APN/CD13) inhibitors derived from 3-phenylalanyl-N'-substituted-2,6-piperidinedione” (Bioorg Med Chem, 2010).

A value given as a limit tells only on which side of the number the result lay.

In one experiment the target is T1, Aminopeptidase N (Sus scrofa, UniProt P15145).
T1 sequence (P15145 whole entry): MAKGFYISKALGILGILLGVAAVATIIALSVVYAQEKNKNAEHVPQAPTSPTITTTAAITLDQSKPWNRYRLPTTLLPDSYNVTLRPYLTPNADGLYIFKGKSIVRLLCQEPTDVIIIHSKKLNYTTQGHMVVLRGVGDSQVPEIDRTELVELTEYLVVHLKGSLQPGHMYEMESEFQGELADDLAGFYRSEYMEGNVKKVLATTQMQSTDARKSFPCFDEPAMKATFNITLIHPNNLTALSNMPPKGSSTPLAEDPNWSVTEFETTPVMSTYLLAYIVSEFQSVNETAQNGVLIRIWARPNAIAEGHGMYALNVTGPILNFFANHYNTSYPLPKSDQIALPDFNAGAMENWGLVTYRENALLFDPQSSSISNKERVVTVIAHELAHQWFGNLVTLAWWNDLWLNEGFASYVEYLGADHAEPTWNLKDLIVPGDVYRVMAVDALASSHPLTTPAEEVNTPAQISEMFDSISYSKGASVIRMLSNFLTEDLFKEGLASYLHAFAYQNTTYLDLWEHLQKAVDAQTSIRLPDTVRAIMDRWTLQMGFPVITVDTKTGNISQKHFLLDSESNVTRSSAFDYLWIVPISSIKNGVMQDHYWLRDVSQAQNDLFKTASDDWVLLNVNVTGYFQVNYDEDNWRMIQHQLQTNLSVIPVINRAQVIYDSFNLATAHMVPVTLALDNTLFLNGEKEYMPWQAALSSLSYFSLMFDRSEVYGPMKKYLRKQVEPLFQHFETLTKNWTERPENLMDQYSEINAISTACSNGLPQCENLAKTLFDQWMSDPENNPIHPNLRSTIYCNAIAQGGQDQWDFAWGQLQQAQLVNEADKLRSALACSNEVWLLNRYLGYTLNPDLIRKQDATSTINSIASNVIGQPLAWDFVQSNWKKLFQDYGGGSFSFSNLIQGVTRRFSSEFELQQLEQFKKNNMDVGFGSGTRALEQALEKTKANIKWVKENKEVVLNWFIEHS
Briefly: Inhibition of pig kidney microsome aminopeptidase N after 30 mins by UV-vis spectrophotometric analysis. The procedure, abridged: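 Enzyme was porcine kidney microsomal aminopeptidase at 4 mg/ml final, with L-Leu-p-nitroanilide as substrate. Inhibitor solutions were made in assay buffer adjusted to pH 7.5. Inhibitors were preincubated with enzyme for 30 min at room temperature.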

Experiment [1] has as its target 72 kDa type IV collagenase (Homo sapiens, UniProt P08253). Put plainly: Inhibition of MMP2 after 30 mins. The procedure, abridged:
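Gelatinase A (MMP-2), synthesized substrate and inhibitor were dissolved together in 50 mmol/L sodium borate, pH 8.5, and incubated for 30 min at 37 °C. TNBS was used in the assay.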

The test system of the next experiment is HL-60. Briefly: Cytotoxicity against human HL60 cells expressing aminopeptidase N after 72 hrs by MTT assay. The format is functional, cell-based. The settings on record: HL-60, 72 h. The procedure, abridged:
(§1)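 Cells grown in RPMI1640 with 10% FBS at 37 °C under humidified 5% CO2. HL-60 cells have high APN expression and MDA-MB-231 cells have low expression. Plated at 10,000 cells/well and allowed 4 h in complete medium. Exposed for 72 h to five concentrations from 2000 down to […]. Proliferation read by MTT. Mean of three independent experiments.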

The subject of another experiment is MDA-MB-231. Put plainly: Cytotoxicity against human MDA-MB-231 cells after 72 hrs by MTT assay. The format is functional, cell-based. Conditions: MDA-MB-231, 72 h. The gist of the method:
as §1

Chain of 72 kDa type IV collagenase (P08253 whole entry): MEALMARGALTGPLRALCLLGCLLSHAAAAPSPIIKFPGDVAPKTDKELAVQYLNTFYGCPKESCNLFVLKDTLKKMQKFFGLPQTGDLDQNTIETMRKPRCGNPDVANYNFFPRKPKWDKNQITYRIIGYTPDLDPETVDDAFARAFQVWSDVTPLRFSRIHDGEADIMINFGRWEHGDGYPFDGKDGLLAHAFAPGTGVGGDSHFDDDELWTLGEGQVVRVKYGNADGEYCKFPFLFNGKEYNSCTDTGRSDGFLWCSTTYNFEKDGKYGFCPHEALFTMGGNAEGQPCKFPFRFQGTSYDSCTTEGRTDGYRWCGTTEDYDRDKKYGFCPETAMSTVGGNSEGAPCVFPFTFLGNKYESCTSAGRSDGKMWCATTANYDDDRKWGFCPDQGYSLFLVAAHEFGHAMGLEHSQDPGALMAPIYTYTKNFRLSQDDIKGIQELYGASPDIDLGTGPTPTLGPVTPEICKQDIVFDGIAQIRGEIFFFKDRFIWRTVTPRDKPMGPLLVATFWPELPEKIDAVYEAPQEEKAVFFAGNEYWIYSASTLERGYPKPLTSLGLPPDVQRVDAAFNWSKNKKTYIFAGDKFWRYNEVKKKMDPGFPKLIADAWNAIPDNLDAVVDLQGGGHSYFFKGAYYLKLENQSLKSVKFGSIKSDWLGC

The IC50 is the concentration needed to halve the response being measured. Consider `N[C@@H](Cc1ccccc1)C(=O)N[C@H]1CCC(=O)N(CC(=O)NCC(=O)O)C1=O`, for which the figures for the IC50 (at Aminopeptidase N; in experiment [1]) were 38.7 µM and 107 µM, respectively.

Take `C[C@H](NC(=O)CN1C(=O)CC[C@H](NC(=O)[C@@H](N)Cc2ccccc2)C1=O)C(=O)O`: the IC50 at Aminopeptidase N was 110 µM; in experiment [1], 155 µM.

Regarding `Cc1ccc(NC(=O)CN2C(=O)CC[C@H](NC(=O)[C@@H](N)Cc3ccccc3)C2=O)c(C)c1`, the concentration for half-maximal inhibition (IC50) turned out to be 5 µM against Aminopeptidase N, 1970 µM with HL-60, 8.27 µM in experiment [1] and 8590 µM in the experiment on MDA-MB-231.

With `C[C@H](NC(=O)CN1C(=O)CC[C@H](NC(=O)[C@@H](N)Cc2ccccc2)C1=O)C(=O)OCc1ccccc1`, the IC50 was 91.6 µM at Aminopeptidase N and 129 µM in experiment [1].

Consider `N[C@@H](Cc1ccccc1)C(=O)N[C@H]1CCC(=O)N(CC(=O)Nc2cccc(Cl)c2)C1=O`, for which the 50% inhibitory concentration (IC50) was found to be 6.92 µM at Aminopeptidase N, 2220 µM in the experiment with HL-60, 60.4 µM in experiment [1] and 9480 µM in the experiment with MDA-MB-231.

Take `CC(C)C[C@H](NC(=O)CN1C(=O)CC[C@H](NC(=O)[C@@H](N)Cc2ccccc2)C1=O)C(=O)O`: the IC50 was 8.42 µM on Aminopeptidase N, 5210 µM in the experiment on HL-60, more than 1000 µM in experiment [1] and 14400 µM in the experiment with MDA-MB-231.

`NC(Cc1ccccc1)C(=O)N[C@H]1CCC(=O)N(CC(=O)NCC(=O)NO)C1=O` (single isomer, unassigned): the IC50 amounted to 304 µM on Aminopeptidase N and 141 µM in experiment [1].

`N[C@@H](Cc1ccccc1)C(=O)N[C@H]1CCC(=O)N(CC(=O)N[C@@H](Cc2ccccc2)C(=O)O)C1=O`: the values for the 50% inhibitory concentration (IC50) (against Aminopeptidase N; in experiment [1]) were 66.4 µM and 316 µM, respectively.

In the case of `N[C@@H](Cc1ccccc1)C(=O)N[C@H]1CCC(=O)N(CC(=O)Nc2ccc(Br)cc2)C1=O`, the results for the 50% inhibitory concentration (IC50) (on Aminopeptidase N; in experiment [1]) were 74 µM and 71.6 µM, respectively.

On to `N[C@@H](Cc1ccccc1)C(=O)N[C@H]1CCC(=O)N(CC(=O)NCC(=O)OCc2ccccc2)C1=O`, for which the IC50 against Aminopeptidase N was 13.4 µM; in experiment [1] it was 454 µM.

As to `N[C@@H](Cc1ccccc1)C(=O)N[C@H]1CCC(=O)N(CC(=O)Nc2ccc(F)cc2)C1=O`, the IC50 against Aminopeptidase N turned out to be 252 µM; in experiment [1], 122 µM.

Consider `N[C@@H](Cc1ccccc1)C(=O)N[C@H]1CCC(=O)N(CC(=O)Nc2ccc(F)c(F)c2)C1=O`, for which the values for the concentration for half-maximal inhibition (IC50) (against Aminopeptidase N; in experiment [1]) were 53.4 µM and 46.9 µM, respectively.

Consider `N[C@@H](Cc1ccccc1)C(=O)N[C@H]1CCC(=O)N(CC(=O)Nc2ccc(F)c(Cl)c2)C1=O`, for which the half-maximal inhibitory concentration (IC50) turned out to be 170 µM on Aminopeptidase N and 131 µM in experiment [1].

Consider `N[C@@H](Cc1ccccc1)C(=O)N[C@H]1CCC(=O)N(CC(=O)N[C@@H](CCC(=O)OCc2ccccc2)C(=O)OCc2ccccc2)C1=O`, for which the IC50 on Aminopeptidase N was determined as 91.4 µM; in experiment [1] it was 272 µM.

As to `NC(Cc1ccccc1)C(=O)N[C@H]1CCC(=O)N(CC(=O)N[C@@H](CCC(=O)O)C(=O)O)C1=O` (single isomer, unassigned), the IC50 is 12.6 µM against Aminopeptidase N and more than 1000 µM in experiment [1].

Take `COc1ccc(NC(=O)CN2C(=O)CC[C@H](NC(=O)[C@@H](N)Cc3ccccc3)C2=O)cc1`: the figures for the IC50 (against Aminopeptidase N; in experiment [1]) were 178 µM and more than 1000 µM, respectively.

Take `NC(Cc1ccccc1)C(=O)N[C@H]1CCC(=O)N(CC(=O)NCCC(=O)O)C1=O` (single isomer, unassigned): the concentration for half-maximal inhibition (IC50) at Aminopeptidase N stood at 12.8 µM; in experiment [1], 22.7 µM.

As to `CC(C)C[C@H](NC(=O)[C@@H](O)[C@H](N)Cc1ccccc1)C(=O)O` [UBENIMEX], the values for the IC50 (in the experiment on HL-60; in experiment [1]; in the experiment with MDA-MB-231) were 1130 µM, 157 µM and 8590 µM, respectively.

`NC(Cc1ccccc1)C(=O)N[C@H]1CCC(=O)N(CC(=O)NCCC(=O)OCc2ccccc2)C1=O` (single isomer, unassigned): the IC50 at Aminopeptidase N is 49.7 µM; in experiment [1], 127 µM.

`N[C@@H](Cc1ccccc1)C(=O)N[C@H]1CCC(=O)N(CC(=O)N[C@@H](Cc2ccccc2)C(=O)OCc2ccccc2)C1=O`: the half-maximal inhibitory concentration (IC50) was determined as 6.48 µM at Aminopeptidase N, 2540 µM with HL-60, 12 µM in experiment [1] and 10200 µM in the experiment on MDA-MB-231.

Regarding `CC(C)C[C@H](NC(=O)CN1C(=O)CC[C@H](NC(=O)[C@@H](N)Cc2ccccc2)C1=O)C(=O)OCc1ccccc1`, the concentration for half-maximal inhibition (IC50) is 30.2 µM against Aminopeptidase N and 121 µM in experiment [1].

On to `CC(C)[C@H](NC(=O)CN1C(=O)CC[C@H](NC(=O)[C@@H](N)Cc2ccccc2)C1=O)C(=O)O`, for which the half-inhibitory concentration (IC50) on Aminopeptidase N is 13.3 µM; in experiment [1], more than 1000 µM.

In the case of `CC(C)[C@H](NC(=O)CN1C(=O)CC[C@H](NC(=O)[C@@H](N)Cc2ccccc2)C1=O)C(=O)OCc1ccccc1`, the results for the IC50 (at Aminopeptidase N; in experiment [1]) were 30.1 µM and 18.5 µM, respectively.

Take `N[C@@H](Cc1ccccc1)C(=O)N[C@H]1CCC(=O)N(CC(=O)Nc2ccccc2F)C1=O`: the IC50 on Aminopeptidase N amounted to 245 µM; in experiment [1] it was 62.7 µM.
